This is an account of results in ChEMBL document CHEMBL4261487, “Small structural changes of the imidazopyridine diacylglycerol acyltransferase 2 (DGAT2) inhibitors produce an improved safety profile” (Medchemcomm, 2017).

Data set [1] relates to Canis familiaris. Kind of data set: Unbound AUC in beagle dog at 75 mg/kg, po qd administered for 14 days. Conditions: in vivo, 336 h. The class given is ADME, organism-based, Canis lupus familiaris. The essentials: (§1)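 Beagle dogs were dosed orally once daily in a 14-day exploratory study or 1-month toxicity studies. Steady-state systemic exposure over the 24 h dosing interval is reported as the mean of male and female values combined.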

Data set [2] concerns Canis familiaris. As to the kind of experiment: Toxicity in telemetered beagle dog assessed as increase in systolic pressure at 10 mg/kg administered via oral gavage measured over 24 hrs. The data set is classed as organism-based, Canis lupus familiaris. Conditions: in vivo.
For data set [3], the system named is Canis familiaris. Kind of data set: Unbound Cmax in beagle dog at 50 mg/kg, po qd administered for 1 month. The data set is classed as ADME, organism-based, Canis lupus familiaris. Conditions: in vivo. The essentials:
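Beagle dogs were given the compound orally once daily for 1 month in a toxicity study, with 2 dogs per sex per dose group. Plasma exposure was measured at steady state across the 24 h dosing interval.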

Data set [4] has as its system Canis familiaris. As to the kind of experiment: In vivo inhibition of DGAT2 in beagle dog assessed as coverage of in vitro IC50 for dog DGAT2 at 100 to 150 mg/kg, po qd administered for 1 month. The class given is functional, Canis lupus familiaris. The arrangement: scale not given: the % may be the effect or the level left. The method, boiled down: (§2)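 Beagle dogs, once-daily oral dosing for 14 days or 1 month; systemic exposure with sexes combined; coverage is the average % above dog DGAT2 IC50 at steady state over the 24 h dosing interval.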

Data set [5] relates to Canis familiaris. Kind of data set: Toxicity in telemetered beagle dog assessed as change in blood pressure at 5 mg/kg administered via oral gavage measured over 24 hrs. The data set is classed as organism-based, Canis lupus familiaris. Conditions: in vivo.
Data set [6] deals with Canis familiaris. Kind of data set: Unbound AUC in beagle dog at 50 mg/kg, po qd administered for 1 month. The data set is classed as ADME, organism-based, Canis lupus familiaris. Particulars: in vivo. The method, boiled down:
as §1

Data set [7] relates to Canis familiaris. Kind of data set: In vivo inhibition of DGAT2 in beagle dog assessed as coverage of in vitro IC50 for dog DGAT2 at 50 mg/kg, po qd administered for 1 month. The class given is functional, Canis lupus familiaris. The arrangement: scale not given: the % may be the effect or the level left. The method, boiled down: as §2
Data set [8] concerns Canis familiaris. Kind of data set: Unbound AUC in beagle dog at 5 mg/kg, po qd administered for 1 month. The class given is ADME, organism-based, Canis lupus familiaris. Particulars: in vivo. The essentials:
as §1

Data set [9] deals with Canis familiaris. As to the kind of experiment: Toxicity in telemetered beagle dog assessed as foamy salivation at 20 mg/kg, iv administered as single bolus dose over 2 mins. The data set is classed as organism-based, Canis lupus familiaris. Conditions: in vivo.
Data set [10] relates to Rattus norvegicus. Kind of data set: Unbound AUC in Wistar Han IGS rat at 60 mg/kg, po qd administered for 1 month. The class given is ADME, organism-based. Particulars: in vivo. The essentials: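 Wistar Han rats were dosed orally once daily for 14 days (exploratory, 5/sex/dose) or 1 month (toxicity, 10/sex/dose). Toxicokinetic satellite animals (3–4/sex/dose) were used, and steady-state systemic exposure is given as the mean of male and female values combined.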

In data set [11] the test system is Canis familiaris. Kind of data set: Toxicity in beagle dog assessed as body weight gain at 100 mg/kg, po qd administered starting on day 11 post 150 mg/kg dosing period and continuing for 20 days. Particulars: in vivo, 480 h. The class given is organism-based, Canis lupus familiaris.
Data set [12] has as its system Canis familiaris. As to the kind of experiment: Toxicity in beagle dog assessed as renal tubular regeneration at 300 mg/kg, po qd administered for 14 days. The data set is classed as organism-based, Canis lupus familiaris. Particulars: in vivo, 336 h.
Data set [13] deals with Canis familiaris. As to the kind of experiment: Toxicity in telemetered beagle dog assessed as change in heart rate at 5 mg/kg administered via oral gavage measured over 24 hrs. The data set is classed as organism-based, Canis lupus familiaris. Conditions: in vivo.
Data set [14] relates to Canis familiaris. Kind of data set: Toxicity in telemetered beagle dog assessed as increase in systolic pressure at 50 mg/kg administered via oral gavage measured during 4 hrs of post dosing. The class given is organism-based, Canis lupus familiaris. Conditions: in vivo.
The subject of data set [15] is Rattus norvegicus. Kind of data set: In vivo DGAT2 inhibition in po dosed sucrose-fed rat assessed as decrease in plasma triglyceride levels after 2 hrs. The class given is functional, organism-based. The essentials: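 Rats fed a high-sucrose diet, single oral dose of test article or vehicle; plasma TG measured in tail-vein blood 2 h post dose; n = 7–8 per group; results as percent change from vehicle group, one-way ANOVA with Dunnett's test.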

The target of data set [16] is Cytochrome P450 3A4 (Homo sapiens, UniProt P08684). Kind of data set: Drug metabolism in human liver microsomes assessed as fraction of CYP3A4-mediated oxidative metabolism preincubated for 5 mins followed by addition of NADPH regenerating system and measured after 2.5 to 60 mins. The data set is classed as ADME. The essentials:
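Fractions of metabolism attributed to CYP oxidation and UGT glucuronidation were derived from human liver microsomal incubations. For the glucuronidation arm, microsomes were supplemented with the UGT cofactor UDP-glucuronic acid.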

Data set [17] is described as follows: Ratio of Cmax in beagle dog at 30 mg/kg, po qd administered for 1 month to IC50 for in vitro inhibition of dog DGAT2. The class given is organism-based, Canis lupus familiaris. Particulars: in vivo. The method, boiled down:
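One-month toxicity study in Beagle dogs with N = 2/sex/dose. Plasma exposure at each dose level was referenced to the dog DGAT2 enzymatic IC50, reported as the geometric mean of at least three replicates.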

The target of data set [18] is T1, Diacylglycerol O-acyltransferase 2 (Canis lupus familiaris, UniProt A0A8I3NDW2).
T1 sequence (A0A8I3NDW2 whole entry): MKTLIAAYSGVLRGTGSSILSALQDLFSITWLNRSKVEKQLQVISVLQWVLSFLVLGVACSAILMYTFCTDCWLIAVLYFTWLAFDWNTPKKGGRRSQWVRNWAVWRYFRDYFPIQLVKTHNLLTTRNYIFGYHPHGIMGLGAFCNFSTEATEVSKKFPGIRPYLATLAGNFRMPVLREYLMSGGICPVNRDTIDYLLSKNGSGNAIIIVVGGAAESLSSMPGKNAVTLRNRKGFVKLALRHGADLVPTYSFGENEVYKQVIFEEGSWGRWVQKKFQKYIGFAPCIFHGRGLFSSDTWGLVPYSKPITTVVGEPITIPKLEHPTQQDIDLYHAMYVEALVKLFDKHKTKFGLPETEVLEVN
As to the kind of experiment: Inhibition of dog DGAT2.

A short description of data set [19]: Apparent intrinsic clearance in human hepatocytes assessed per million cells. The class given is ADME, cell-based, Hepatocyte.
The test system of data set [20] is Canis familiaris. Kind of data set: In vivo inhibition of DGAT2 in beagle dog assessed as coverage of in vitro IC50 for dog DGAT2 at 3 mg/kg, po qd administered for 1 month. The class given is functional, Canis lupus familiaris. The arrangement: scale not given: the % may be the effect or the level left. The method, boiled down:
as §2

A value given as a limit tells only on which side of the number the result lay.

Cytochrome P450 3A4, sequence (P08684 whole entry): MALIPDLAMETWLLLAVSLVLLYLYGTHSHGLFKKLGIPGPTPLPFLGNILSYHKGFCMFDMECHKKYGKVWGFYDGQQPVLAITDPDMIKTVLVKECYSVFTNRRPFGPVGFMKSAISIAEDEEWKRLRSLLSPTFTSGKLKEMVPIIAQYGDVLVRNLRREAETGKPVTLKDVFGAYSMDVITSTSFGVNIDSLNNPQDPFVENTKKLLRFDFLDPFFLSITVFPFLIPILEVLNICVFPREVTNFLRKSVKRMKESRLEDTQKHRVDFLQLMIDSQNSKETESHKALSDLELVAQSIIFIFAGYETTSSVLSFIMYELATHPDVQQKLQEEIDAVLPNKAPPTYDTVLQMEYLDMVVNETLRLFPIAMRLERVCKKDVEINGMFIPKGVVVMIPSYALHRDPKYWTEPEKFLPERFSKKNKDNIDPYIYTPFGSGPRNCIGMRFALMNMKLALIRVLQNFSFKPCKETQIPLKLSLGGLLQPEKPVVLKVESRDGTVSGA

Turning to `CS(=O)(=O)O.O=C([C@@H]1CCCN(c2ccc3nc(C4(n5cc(Cl)cn5)CC4)[nH]c3n2)C1)N1CCCC1`, the fAUC in [1] is 24800 ng·h/mL; in data set [6], 57500 ng·h/mL; in data set [8], 1120 ng·h/mL; in data set [10] it was 22600 ng·h/mL. The Activity in data set [2] is 3 mmHg; in data set [4], over 99%; in [5], “Non-Toxic”; in [7], over 99%; in [9], “Non-Toxic”; in data set [11], “Non-Toxic”. Besides, the figures for the Activity entry in data set [12] and in data set [13] were “Toxic” and “Non-Toxic”, respectively. The fCmax in data set [3] worked out at 12.7 µM.
For orientation: IC50 means the concentration that inhibits the measured activity by half. For `C[C@@H](c1nc2ccc(N3CCC[C@@H](C(=O)N4CCCC4)C3)nc2[nH]1)n1cc(Cl)cn1`, the Activity stood at 5 mmHg in data set [14] and 65% in [20]. The inhibition entry in data set [15] is “Dose-dependent effect”. Also, the Ratio in data set [16] came to 0.61; in data set [17], 92. The IC50 in [18] is 41 nM. Besides, in [19], the “CLH(app)” value is 16.1 µL/min.
